Experimental data taken from ChEMBL document CHEMBL4024751, “Hit-to-Lead Optimization and Discovery of 5-((5-([1,1'-Biphenyl]-4-yl)-6-chloro-1H-benzo[d]imidazol-2-yl)oxy)-2-methylbenzoic Acid (MK-3903): A Novel Class of Benzimidazole-Based Activators of AMP-Activated Protein Kinase” (J Med Chem, 2017).

What was measured:
[1] = target: T1, AMPK alpha2/beta1/gamma1 (Homo sapiens) (UniProt P54646+P54619+Q9Y478); experiment: (§1) Agonist activity at human recombinant phosphorylated AMPK complex 7 alpha2/beta1/gamma1 expressed in baculovirus infected Sf21 cells assessed as phosphorylation of 5-FAM-labeled SAMS substrate at 50 uM preincubated for 30 mins in presence of AMPK activator followed by substrate addition measured after 60 mins relative to AMP
Method in brief: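 Activation of pAMPK7 is reported as percent activation at 50 μM, taken from 10-point titrations and averaged over at least two experiments.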

[2] = target: AMPK alpha2/beta1/gamma1 (Homo sapiens, UniProt P54619+P54646+Q9Y478); experiment: as §1, with “substrate” for “substrate at 50 uM”, “mins” for “mins relative to AMP”
Method in brief: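 Recombinant phosphorylated human AMPK complex; agonist tested as a 10-point titration up to 50 μM (∼2 nM to 50 μM in some series, ∼0.8 nM to 16 μM in others). EC50 is the average of at least two experiments. Percent maximum activation is the highest activation seen over the titration range, or the level at 50 μM.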

[3] = target: T1, AMPK alpha2/beta1/gamma1 (Homo sapiens); experiment: as §1, with “substrate at 0.002 to 50 uM” for “substrate at 50 uM”
Method in brief: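 Recombinant human pAMPK complexes were titrated at 10 points over about 2 nM to 50 μM. EC50 is the average of at least two experiments. %max is the highest activation seen within that range.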

[4] = target: T1, AMPK alpha2/beta1/gamma1 (Homo sapiens); experiment: as §1, with “0.0008 to 16” for “50”
Method in brief: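 Recombinant human pAMPK7 was titrated at 10 points over about 0.8 nM to 16 μM. EC50 is the average of at least two experiments. Percent maximum activation is the highest activation seen within that range.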

[5] = Oral bioavailability in C57BL/6 mouse by LC-MS/MS analysis; type: ADME, organism-based; conditions: in vivo
Method in brief: (§2)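 C57BL/6 mice were dosed 2 mg/kg IV and 10 mg/kg PO. Reported parameters: plasma clearance, Vdss, terminal t1/2, Cmax, tmax and oral bioavailability F. AUCN is the plasma AUC after PO dosing normalized to dose.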

[6] = system: Mus musculus; experiment: In vivo agonist activity at AMPK in C57BL/6 mouse assessed as inhibition of de novo lipogenesis at 30 mg/kg, ip; type: functional; conditions: C57BL/6, ip
[7] = Terminal half life in BCRP knockout mouse by LC-MS/MS analysis; type: ADME; conditions: in vivo, read-out: beta t1/2 (converted)
[8] = Volume of distribution at steady state in C57BL/6 mouse by LC-MS/MS analysis; type: ADME; conditions: in vivo, read-out: Vdss; method in brief: as §2
[9] = system: Mus musculus; experiment: Dose normalized AUC in po dosed C57BL/6 mouse administered via gavage by LC-MS/MS analysis; type: ADME, organism-based; conditions: in vivo; method in brief: as §2
[10] = system: Mus musculus; experiment: Dose normalized AUC in BCRP knockout mouse administered through oral gavage by LC-MS/MS analysis; type: ADME; conditions: in vivo
[11] = Oral bioavailability in BCRP knockout mouse by LC-MS/MS analysis; type: ADME, organism-based; conditions: in vivo
[12] = system: Mus musculus; experiment: In vivo agonist activity at AMPK C57BL/6 mouse assessed as inhibition of de novo lipogenesis at 100 mg/kg, po administered via gavage; type: functional; conditions: C57BL/6, po
[13] = Terminal half life in C57BL/6 mouse by LC-MS/MS analysis; type: ADME; conditions: in vivo, read-out: beta t1/2 (converted); method in brief: as §2
[14] = Plasma clearance in C57BL/6 mouse by LC-MS/MS analysis; type: ADME; method in brief: as §2
[15] = Plasma clearance in BCRP knockout mouse by LC-MS/MS analysis; type: ADME
[16] = Volume of distribution at steady state in BCRP knockout mouse by LC-MS/MS analysis; type: ADME; conditions: in vivo, read-out: Vdss
[17] = Apparent permeability of compound in pig LLC-PK1 cells by HPLC analysis; type: ADME, cell-based, Sus scrofa; conditions: llc-pk1
Method in brief: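 LLC-PK1 monolayer on polycarbonate filter. Compound in HBSS added to the apical or basolateral side. Both sides sampled at end of incubation and quantified by HPLC. Papp is the mean of A→B and B→A values.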

Sequence of AMPK alpha2/beta1/gamma1 (P54646 whole entry): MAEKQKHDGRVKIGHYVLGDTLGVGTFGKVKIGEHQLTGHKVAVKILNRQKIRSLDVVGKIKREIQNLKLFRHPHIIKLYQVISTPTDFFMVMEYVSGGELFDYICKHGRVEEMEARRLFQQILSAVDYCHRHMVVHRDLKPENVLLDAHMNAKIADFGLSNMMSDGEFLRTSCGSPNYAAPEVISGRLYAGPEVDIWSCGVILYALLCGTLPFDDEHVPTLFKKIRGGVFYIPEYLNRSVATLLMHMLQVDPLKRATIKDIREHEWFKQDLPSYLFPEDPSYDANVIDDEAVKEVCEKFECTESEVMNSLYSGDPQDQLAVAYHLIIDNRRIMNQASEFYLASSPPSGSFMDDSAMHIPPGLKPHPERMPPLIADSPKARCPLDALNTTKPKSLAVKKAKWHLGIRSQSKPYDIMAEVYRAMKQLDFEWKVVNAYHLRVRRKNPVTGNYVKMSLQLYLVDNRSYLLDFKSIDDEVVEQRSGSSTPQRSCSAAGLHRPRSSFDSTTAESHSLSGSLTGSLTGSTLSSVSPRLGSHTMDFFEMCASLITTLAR
Sequence of AMPK alpha2/beta1/gamma1 (P54619 whole entry): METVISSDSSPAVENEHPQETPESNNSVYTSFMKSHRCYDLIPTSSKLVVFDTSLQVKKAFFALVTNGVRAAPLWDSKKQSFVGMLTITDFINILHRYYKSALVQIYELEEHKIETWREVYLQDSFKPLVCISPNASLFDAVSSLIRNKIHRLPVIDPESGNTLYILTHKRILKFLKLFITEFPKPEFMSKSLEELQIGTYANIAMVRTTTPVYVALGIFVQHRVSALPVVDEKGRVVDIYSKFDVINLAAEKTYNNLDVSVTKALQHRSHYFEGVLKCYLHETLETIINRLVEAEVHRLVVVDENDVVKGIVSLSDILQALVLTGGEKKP
Sequence of AMPK alpha2/beta1/gamma1 (Q9Y478 whole entry): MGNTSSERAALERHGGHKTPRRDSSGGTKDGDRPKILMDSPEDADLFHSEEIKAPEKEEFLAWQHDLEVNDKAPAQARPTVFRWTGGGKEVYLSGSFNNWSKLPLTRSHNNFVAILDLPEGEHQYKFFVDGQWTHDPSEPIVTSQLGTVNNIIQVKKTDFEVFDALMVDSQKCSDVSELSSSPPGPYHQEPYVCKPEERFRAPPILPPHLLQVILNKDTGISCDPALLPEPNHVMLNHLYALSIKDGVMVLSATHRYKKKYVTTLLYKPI
T1 sequence (P54619 whole entry partner): as the sequence (P54619 whole entry) above
T1 sequence (P54646 whole entry): as the sequence (P54646 whole entry) above
T1 sequence (Q9Y478 2-270 partner limits assumed): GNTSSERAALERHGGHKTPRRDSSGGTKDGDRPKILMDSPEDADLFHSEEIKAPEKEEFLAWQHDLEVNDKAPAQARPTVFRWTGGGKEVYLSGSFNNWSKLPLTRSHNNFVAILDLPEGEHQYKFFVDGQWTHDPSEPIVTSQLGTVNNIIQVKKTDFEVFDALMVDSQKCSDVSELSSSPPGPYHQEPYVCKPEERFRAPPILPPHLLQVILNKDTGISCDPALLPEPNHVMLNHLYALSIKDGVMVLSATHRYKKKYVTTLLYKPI

| SMILES | %max [1] | EC50 [2] | further results |
| --- | --- | --- | --- |
| O=C(O)CCc1nc2ccccc2[nH]1 | 14% |  |  |
| O=C(O)CCc1nc2cc(Cl)c(Br)cc2[nH]1 | 44% |  |  |
| O=C(O)c1cc(Oc2nc3cc(C#Cc4ccccc4)c(Cl)cc3[nH]2)ccc1Cl |  | 0.015 µM | %max [4]: 250% |
| O=C(O)c1cc(Oc2nc3cc(-c4ccc(-c5ccccc5)cc4)c(Cl)cc3[nH]2)ccc1Cl |  | 0.032 µM | %max [4]: 310% |
| O=C(O)CCc1nc2cc(Cl)c(-c3ccc(-c4ccccc4)cc3)cc2[nH]1 | 130% | 6 µM |  |
| O=C(O)CSc1nc2cc(C#Cc3ccccc3)c(Cl)cc2[nH]1 |  | 0.2 µM | %max [3]: 320% |
| Cc1ccc(Oc2nc3cc(C#Cc4ccccc4)c(Cl)cc3[nH]2)cc1C(=O)O |  | 0.007 µM | %max [4]: 240% |
| O=C(O)c1cccc(Sc2nc3cc(-c4ccc(-c5ccccc5O)cc4)c(Cl)cc3[nH]2)c1 |  | 0.029 µM | %max [3]: 100% |
| Cc1ccc(Oc2nc3cc(-c4ccc5c(ccn5C)c4)c(Cl)cc3[nH]2)cc1C(=O)O |  | 0.002 µM | %max [4]: 340% |
| Cc1ccc(Oc2nc3cc(-c4ccc(-c5ccccc5O)cc4)c(Cl)cc3[nH]2)cc1C(=O)O |  | 0.003 µM | %max [4]: 230% |
| Cc1cc2nc(CCC(=O)O)[nH]c2cc1C | 19% |  |  |
| O=C(O)CSc1nc2cc(-c3ccc(-c4ccccc4)cc3)c(Cl)cc2[nH]1 |  | 0.15 µM | bioavailability [5]: 7%; inhibition in vivo at 30 mg/kg [6]: 40%; half-life [7]: 10.8 h; Vd [8]: 6.7 L/kg; AUC/dose [9]: 0.05 µM·kg·h/mg; AUC/dose [10]: 11.4 µM·kg·h/mg; bioavailability [11]: 77%; inhibition in vivo at 100 mg/kg [12]: 20%; %max [3]: 260%; half-life [13]: 2.8 h; clearance [14]: 3.6 L/h/kg; clearance [15]: 0.174 L/h/kg; Vd [16]: 2.6 L/kg; Papp [17]: Permeable |
| Cc1ccc(Oc2nc3cc(-c4ccc(-c5ccn[nH]5)cc4)c(Cl)cc3[nH]2)cc1C(=O)O |  | 0.011 µM | %max [4]: 260% |
| O=C(O)CCc1nc2cc(Cl)ccc2[nH]1 | 41% |  |  |
| COc1ccc2[nH]c(CCC(=O)O)nc2c1 | 14% |  |  |

Second part, led by results:

| %max [1] | EC50 [2] | SMILES | further results |
| --- | --- | --- | --- |
|  | 0.8 µM | O=C(O)c1cccc(Sc2nc3cc(-c4ccc(-c5ccccc5)cc4)c(Cl)cc3[nH]2)c1 | %max [3]: 200% |
| 78% | 36 µM | O=C(O)CCc1nc2cc(Cl)c(Cl)cc2[nH]1 |  |
| 150% | 7.4 µM | O=C(O)c1cccc(Sc2nc3cc(Cl)c(Cl)cc3[nH]2)c1 |  |
| 10% |  | O=C(O)c1cccc(-c2nc3cc(Cl)c(Cl)cc3[nH]2)c1 |  |
| 15% |  | O=C(O)CC[S+]([O-])c1nc2cc(Cl)c(Cl)cc2[nH]1 (configuration not stated) |  |
| 130% | 8 µM | O=C(O)CCc1nc2cc(Cl)c(-c3ccccc3)cc2[nH]1 |  |
| 130% | 8.1 µM | O=C(O)c1ccccc1Sc1nc2cc(Cl)c(Cl)cc2[nH]1 |  |
|  | 0.061 µM | O=C(O)c1cccc(Oc2nc3cc(-c4ccc(-c5ccccc5)cc4)c(Cl)cc3[nH]2)c1 | %max [4]: 260% |
| 35% |  | O=C(O)c1ccc(Sc2nc3cc(Cl)c(Cl)cc3[nH]2)cc1 |  |
| 76% | 2.6 µM | O=C(O)c1csc(Sc2nc3cc(Cl)c(Cl)cc3[nH]2)n1 |  |
| 6% |  | O=C(O)c1ccccc1-c1nc2cc(Cl)c(Cl)cc2[nH]1 |  |
| 140% | 2.9 µM | O=C(O)Cc1cccc(Sc2nc3cc(Cl)c(Cl)cc3[nH]2)c1 |  |
| 130% | 4 µM | O=C(O)CSc1nc2cc(Cl)c(Cl)cc2[nH]1 |  |
| 130% | 8.5 µM | O=C(O)CCSc1nc2cc(Cl)c(Cl)cc2[nH]1 |  |
